Results reported in ChEMBL document CHEMBL1156021, “Design, synthesis, and evaluation of novel 3-amino-4-hydrazine-cyclobut-3-ene-1,2-diones as potent and selective CXCR2 chemokine receptor antagonists” (Bioorg Med Chem Lett, 2009).

Tests used:
[1] = biological target: T1, C-X-C chemokine receptor type 2 (Homo sapiens, UniProt P25025); test: Displacement of [125I]IL-8 from human CXCR2 expressed in mouse BaF3 cells by liquid scintillation counting; format: cell-based
T1 sequence (P25025 whole entry): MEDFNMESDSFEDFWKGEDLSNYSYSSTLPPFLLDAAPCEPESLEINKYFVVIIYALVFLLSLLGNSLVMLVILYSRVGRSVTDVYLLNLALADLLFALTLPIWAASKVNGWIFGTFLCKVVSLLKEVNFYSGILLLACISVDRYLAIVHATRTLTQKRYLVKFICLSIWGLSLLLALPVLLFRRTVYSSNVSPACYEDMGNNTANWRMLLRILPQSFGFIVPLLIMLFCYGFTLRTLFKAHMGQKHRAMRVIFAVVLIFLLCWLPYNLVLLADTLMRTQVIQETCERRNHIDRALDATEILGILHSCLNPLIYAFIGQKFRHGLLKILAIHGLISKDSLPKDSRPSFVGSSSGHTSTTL
Outline: (§1)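 SPA competition binding with receptor-overexpressing membranes (CXCR2 or CXCR1, CXCR1 at twice the membrane amount) mixed with 2 mg/mL wheatgerm-agglutinin-coated SPA beads. Buffer was 25 mM HEPES, 3 mM MgCl2, pH 7.4; the membrane and bead mix was held on ice 5 min. Tracer was [125I]IL-8 from a 0.040 nM stock. Compounds were half-log serially diluted in DMSO. Plates were incubated 2 h at room temperature, protected from light, then counted by liquid scintillation.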

Homo sapiens = species: Homo sapiens; test: Selectivity ratio of Ki for human CXCR1 to Ki for human CXCR2
Outline: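 Scintillation proximity binding assays on membranes over-expressing CXCR2 or CXCR1, with CXCR1 membranes at twice the CXCR2 membrane level. Membranes were premixed with 2 mg/mL wheatgerm-agglutinin SPA beads in 25 mM HEPES, 3 mM MgCl2, pH 7.4, 5 min on ice. Half-log serial DMSO dilutions were added with [125I]IL-8 (0.040 nM stock). Plates were kept 2 h at room temperature in the dark, then read by scintillation counting.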

[2] = biological target: T2, C-X-C chemokine receptor type 1 (Homo sapiens, UniProt P25024); test: Displacement of [125I]IL-8 from human CXCR1 expressed in mouse BaF3 cells by liquid scintillation counting; format: cell-based; outline: as §1
T2 sequence (P25024 whole entry): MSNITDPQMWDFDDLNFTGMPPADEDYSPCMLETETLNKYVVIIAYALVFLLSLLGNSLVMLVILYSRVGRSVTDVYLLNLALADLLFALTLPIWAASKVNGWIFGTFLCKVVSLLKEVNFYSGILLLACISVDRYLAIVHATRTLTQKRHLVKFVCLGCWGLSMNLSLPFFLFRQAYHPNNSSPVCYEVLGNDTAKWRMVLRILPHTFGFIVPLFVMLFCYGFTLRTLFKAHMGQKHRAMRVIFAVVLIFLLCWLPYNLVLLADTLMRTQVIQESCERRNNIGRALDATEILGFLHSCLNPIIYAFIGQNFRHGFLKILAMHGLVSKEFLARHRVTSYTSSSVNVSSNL

[3] = Metabolic stability in human liver microsomes assessed as compound remaining at 1 uM after 120 mins; format: ADME, Microsome; conditions: read-out: Stability
[4] = Metabolic stability in human liver microsomes assessed as half life at 1 uM; format: ADME, Microsome
[5] = Metabolic stability in rat liver microsomes assessed as half life at 1 uM; format: ADME, Microsome

| Compound | Ki [1] [µM] | Ratio Ki (Homo sapiens) | Ki [2] [µM] | remaining at 2 h, 1 µM [3] [%] | half-life at 1 µM [4] [h] | IC50 [1] [µM] | half-life at 1 µM [5] [h] |
| --- | --- | --- | --- | --- | --- | --- | --- |
| CCN(Nc1c(Nc2cccc(C(=O)N(C)C)c2O)c(=O)c1=O)c1ccccn1 | 0.13 | 40 | 5.2 | > 50 | > 2 | – | – |
| CCNNc1c(Nc2cccc(C(=O)N(C)C)c2O)c(=O)c1=O | – | – | – | – | – | 5.49 | – |
| CCN(CC)Nc1c(Nc2cccc(C(=O)N(C)C)c2O)c(=O)c1=O | 0.12 | 80 | 9.7 | > 50 | > 2 | 1.86 | 1.4 |
| CCN(Nc1c(Nc2cccc(C(=O)N(C)C)c2O)c(=O)c1=O)C(C)=O | 0.32 | – | > 12 | – | – | 3.29 | – |
| CCN(Nc1c(Nc2cccc(C(=O)N(C)C)c2O)c(=O)c1=O)c1ccc(F)cc1 | 0.55 | > 20 | > 12 | – | – | – | – |
| CCN(Nc1c(Nc2cccc(C(=O)N(C)C)c2O)c(=O)c1=O)C(=O)c1ccc(F)cc1 | 0.26 | > 46 | > 12 | – | – | – | – |
| CCN(Nc1c(Nc2cccc(C(=O)N(C)C)c2O)c(=O)c1=O)c1ccc(OC)cc1 | 0.18 | 40 | 6.5 | – | – | – | – |
| CCN(Cc1ccc(F)cc1)Nc1c(Nc2cccc(C(=O)N(C)C)c2O)c(=O)c1=O | 7.2 | – | > 12 | – | – | – | – |
| CCN(Nc1c(Nc2cccc(C(=O)N(C)C)c2O)c(=O)c1=O)c1ccccc1 | 0.11 | 40 | 4.1 | > 50 | > 2 | – | – |
